Active and inactive are the calls of the source. The rule behind the calls is not given here.
Tests used:
[1] = biological target: T1, B2 bradykinin receptor (Cavia porcellus) (UniProt O70526); experiment: Inhibition of BK-induced bronchoconstriction in Dunkin Hartley guinea pig at 100 nmol/kg, it; type: functional; parameters: scale not given: the % may be the effect or the level left
T1 sequence (whole entry): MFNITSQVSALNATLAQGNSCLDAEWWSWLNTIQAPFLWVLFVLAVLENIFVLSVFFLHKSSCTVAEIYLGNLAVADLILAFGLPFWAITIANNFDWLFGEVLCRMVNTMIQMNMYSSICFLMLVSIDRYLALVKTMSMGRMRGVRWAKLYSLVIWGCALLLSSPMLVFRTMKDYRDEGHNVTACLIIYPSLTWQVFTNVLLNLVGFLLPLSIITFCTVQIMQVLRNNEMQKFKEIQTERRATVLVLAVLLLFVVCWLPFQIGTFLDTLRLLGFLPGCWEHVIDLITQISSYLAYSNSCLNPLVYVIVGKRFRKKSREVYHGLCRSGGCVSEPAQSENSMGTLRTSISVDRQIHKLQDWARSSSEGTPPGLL
In short: (§1)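 Compound was given intratracheally to anaesthetized guinea pigs. Five min later, BK (10 nmol/kg iv) challenge was given and repeated every 30 min for 210 min. Pulmonary insufflation pressure was monitored. Result is Σ%: residual BK response as % of basal, normalized to control at 5–210 min time points, expressed as % of theoretical maximum.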

[2] = biological target: T1, B2 bradykinin receptor (Cavia porcellus); experiment: Effect on BK-induced hypotension in Dunkin Hartley guinea pig at 100 nmol/kg, it; type: functional
In short: as §1, with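 “Blood” for “Pulmonary insufflation”, “each observation” for “5–210 min”, “(5–210 min),” for “points,”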

[3] = biological target: T1, B2 bradykinin receptor (Cavia porcellus); experiment: Inhibition of BK-induced bronchoconstriction in Dunkin Hartley guinea pig at 30 nmol/kg, it; type: functional; parameters: scale not given: the % may be the effect or the level left; in short: as §1
[4] = biological target: T1, B2 bradykinin receptor (Cavia porcellus); experiment: Inhibition of BK-induced bronchoconstriction in Dunkin Hartley guinea pig at 10 nmol/kg, it; type: functional; parameters: scale not given: the % may be the effect or the level left; in short: as §1
B1 bradykinin receptor = biological target: T2, B1 bradykinin receptor (Homo sapiens, UniProt P46663); experiment: Binding affinity to human bradykinin B1 receptor
T2 sequence (P46663 whole entry): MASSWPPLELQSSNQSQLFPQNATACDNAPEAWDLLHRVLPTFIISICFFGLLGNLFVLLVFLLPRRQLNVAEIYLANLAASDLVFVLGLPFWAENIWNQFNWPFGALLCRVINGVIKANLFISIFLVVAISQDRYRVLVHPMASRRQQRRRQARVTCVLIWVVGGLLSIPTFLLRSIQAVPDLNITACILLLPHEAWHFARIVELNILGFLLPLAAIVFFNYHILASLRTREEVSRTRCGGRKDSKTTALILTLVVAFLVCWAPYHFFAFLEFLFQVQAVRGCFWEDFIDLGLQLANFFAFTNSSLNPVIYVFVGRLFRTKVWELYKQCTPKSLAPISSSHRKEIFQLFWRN

[5] = biological target: Muscarinic acetylcholine receptor (Homo sapiens) (UniProt P20309+P08173+P11229+P08172+P08912); experiment: Activity at muscarinic receptor at 1 uM; type: protein assay
Homo sapiens = species on record: Homo sapiens; experiment: Activity at nicotinic receptor at 1 uM
B2 bradykinin receptor [6] = biological target: T3, B2 bradykinin receptor (Homo sapiens, UniProt P30411); experiment: Displacement of [3H]BK from human bradykinin B2 receptor transfected in CHO cells; type: cell-based
T3 sequence (P30411 whole entry): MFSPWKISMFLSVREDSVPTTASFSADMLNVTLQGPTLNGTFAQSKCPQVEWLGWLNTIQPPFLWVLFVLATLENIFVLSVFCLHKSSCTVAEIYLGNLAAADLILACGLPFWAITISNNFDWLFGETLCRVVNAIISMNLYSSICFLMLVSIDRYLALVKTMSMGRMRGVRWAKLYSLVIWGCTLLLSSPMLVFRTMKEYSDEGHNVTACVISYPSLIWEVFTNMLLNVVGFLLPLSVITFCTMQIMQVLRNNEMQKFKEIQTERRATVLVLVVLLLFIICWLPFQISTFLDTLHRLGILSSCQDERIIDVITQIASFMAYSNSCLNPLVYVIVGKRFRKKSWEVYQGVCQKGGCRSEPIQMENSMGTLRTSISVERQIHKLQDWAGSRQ
In short: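 pKi from inhibition of specific [3H]-BK binding to membrane preparations of CHO cells stably transfected with the human B2 receptor.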

B2 bradykinin receptor [7] = biological target: T3, B2 bradykinin receptor; experiment: Antagonist potency at human bradykinin B2 receptor assessed as effect on inositol monophosphate accumulation in CHOdhfr- cells; type: functional, cell-based; conditions: read-out: pA2 (converted)
In short: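 pA2 derived from antagonism of bradykinin-stimulated inositol monophosphate accumulation in CHOdhfr- cells stably transfected with the human B2 receptor.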

B2 bradykinin receptor [8] = biological target: T4, B2 bradykinin receptor (Cavia porcellus, UniProt O70526); experiment: Antagonist potency on BK-induced contraction of guinea pig ileum longitudinal smooth muscle; type: functional, tissue-based; conditions: read-out: pA2 (converted)
T4 sequence (O70526 whole entry): T1 sequence (whole entry)

[9] = biological target: T1, B2 bradykinin receptor (Cavia porcellus); experiment: Inhibition of BK-induced bronchoconstriction in Dunkin Hartley guinea pig at 300 nmol/kg, it; type: functional; parameters: scale not given: the % may be the effect or the level left; in short: as §1
[10] = biological target: T1, B2 bradykinin receptor (Cavia porcellus); experiment: Effect on BK-induced hypotension in Dunkin Hartley guinea pig at 300 nmol/kg, it; type: functional
In short: as §1, with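 “Blood” for “Pulmonary insufflation”, “each observation” for “5–210 min”, “(5–210 min),” for “points,”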

Activity [1] [%]	Activity [2] [%]	Activity [3] [%]	Activity [4] [%]	Ki (B1 bradykinin receptor) [nM]	Activity [5]	Activity (Homo sapiens)	Ki (B2 bradykinin receptor [6]) [nM]	Kb (B2 bradykinin receptor [7]) [nM]	Kb (B2 bradykinin receptor [8]) [nM]	Activity [9] [%]	Activity [10] [%]	Compound
13	60	39	63	> 10000	inactive	inactive						Cc1cc(C)c2cccc(OCc3c(Cl)ccc(S(=O)(=O)NC4(C(=O)N5CCN(C(=O)[C@@H](N)CCC[N+](C)(C)C)CC5)CCOCC4)c3Cl)c2n1 [FASITIBANT]
			73	> 10000			0.398	0.398	0.316	96	100	Cc1cc(C)c2cccc(OCc3c(Cl)ccc(S(=O)(=O)N4CCC[C@@H]4C(=O)NCCCNC(=O)c4ccc(C(=N)N)cc4)c3Cl)c2n1
				> 10000			1.58	0.794	0.158	29	67	Cc1cc(C)c2cccc(OCc3c(Cl)ccc(S(=O)(=O)NC4(C(=O)N5CCN(C(=O)[C@@H](N)CCCCN(C)C)CC5)CCCC4)c3Cl)c2n1
				> 10000			0.631	0.794	0.1	54	78	Cc1cc(C)c2cccc(OCc3c(Cl)ccc(S(=O)(=O)NC(C)(C)C(=O)N4CCN(C(=O)[C@@H](N)CCCCNC(=N)N)CC4)c3Cl)c2n1

Source: ChEMBL document CHEMBL1141405, “Design and synthesis of novel sulfonamide-containing bradykinin hB2 receptor antagonists. 2. Synthesis and structure-activity relationships of alpha,alpha-cycloalkylglycine sulfonamides” (J Med Chem, 2007)
